Compound activity from PubChem.
Most compounds without a hit are left out; they make up all but 3.7% or so of the library.
KCNQ1 block – human KCNQ1 channel inhibition. P51787. CHO-K1 KCNQ1, FluxOR thallium flux fluorescence; hits give high values. B-score at 10 µM. 310,000 tested, 1.3% active. AID 2642;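 active = compounds whose thallium flux B-score, printed positive for inhibition, exceeds three library SD while starting fluorescence stays within three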;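 also: channel opened by potassium depolarization with thallium stimulus after 20 min compound exposure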
Kir21 inh – blocks the mouse Kir2.1 inward-rectifier potassium channel; 310,000 tested, 0.85% active; P35561; B-score at 10 µM; HEK293-Kir2.1, FluxOR thallium flux fluorescence; hits give low values;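 active = fluorescence ratio B-score at or below minus 3 SD of library scores, with starting-brightness B-score within 2 SD, cut at about -4.2 in these data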;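 also: channel flux triggered by added potassium and thallium sulfate stimulus; B-score of peak minus minimum fluorescence over baseline after thallium stimulus; more negative B-score means stronger Kir2.1 block with less thallium influx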
hERG rescue – compounds protecting human hERG from proarrhythmic drug block; Q12809; CHO-hERG, FluxOR thallium flux, dofetilide IC70 present; activation (rescue from dofetilide block), less the hit threshold, % at 10 µM; 310,000 tested, 0.51% active;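 active = activation above the mean of controls blocked by dofetilide plus 5 SD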;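 also: thallium influx through hERG after potassium depolarization seen as dye fluorescence rise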
KCNK9 inh – blocks the human KCNK9 two-pore domain potassium channel. Q9NPC2. HEK293 KCNK9, FluxOR thallium flux fluorescence; hits give low values. B-score at 10 µM. 310,000 tested, 1.2% active. AID 488922;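 active = ratio B-score over 3 SD below the library mean, with starting fluorescence within 5 SD of its mean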;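 also: negative B-score means less thallium flux so channel inhibition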
Target sequence (Q9NPC2 whole entry, looked up, the tested form may be a part): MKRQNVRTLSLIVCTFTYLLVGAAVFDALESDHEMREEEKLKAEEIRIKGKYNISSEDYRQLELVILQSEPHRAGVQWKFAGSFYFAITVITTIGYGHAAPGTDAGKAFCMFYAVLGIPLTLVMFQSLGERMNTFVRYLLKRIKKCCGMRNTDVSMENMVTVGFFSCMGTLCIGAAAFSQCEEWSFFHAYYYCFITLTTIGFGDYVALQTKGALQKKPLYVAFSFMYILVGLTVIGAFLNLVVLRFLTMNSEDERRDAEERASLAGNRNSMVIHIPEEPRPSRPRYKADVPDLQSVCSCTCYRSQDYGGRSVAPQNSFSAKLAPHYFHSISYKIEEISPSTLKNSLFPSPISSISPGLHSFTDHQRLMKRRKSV
KCNQ1 pot – potentiates or activates the human KCNQ1 potassium channel | P51787 | CHO-K1 KCNQ1, thallium flux FluxOR fluorescence; hits give high values | B-score at 10 µM | 310,000 tested, 0.35% active;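 active = fluorescence ratio B-score, a plate-corrected score, at least three library SD, with initial intensity B-score within 5 SD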
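System: CHO-K1 cells stably expressing KCNQ1 / Medium: assay buffer for compound exposure, DMSO matched across wells / Reagent: thallium- and potassium-containing depolarizing buffer / Compound: one concentration, matched DMSO / Incubation: 20 min compound pretreatment at room temperature / Measured by: kinetic FluxOR fluorescence, 10 s baseline plus 110 s post-stimulus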
KCNK3 block – human KCNK3 channel inhibition, primary screen. CHO-KCNK3 thallium flux, FluxOR fluorescence; hits give low values. B-score at 10 µM. 340,000 tested, 0.84% active. AID 602410;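 active = B-score under library mean minus 4 SD, starting fluorescence ratio at most library mean plus 5 SD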;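 also: more negative B-score means stronger inhibition of thallium flux through KCNK3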
Numbers without * were called inactive; i = inactive; . = no result given.

SMILES	KCNQ1 block	Kir21 inh	hERG rescue	KCNK9 inh	KCNQ1 pot	KCNK3 block
CCN(c1ccccc1)S(=O)(=O)c1ccc(NC(=O)c2nc(S(C)(=O)=O)ncc2Cl)cc1	i	-2.5	-18	i	17*	i
Clc1ccc(CSc2nnc(CNc3cccc(Cl)c3)o2)cc1	6*	0.35	-7	i	i	i
Cn1cc(/C=C2\SC(=O)NC2=S)c2ccccc21	i	-2.1	16*	i	i	i
Cc1cc(N2CCN(c3ccccc3)CC2)nc(-c2ccccc2)n1	i	-1.6	-2	-7.6*	i	i
Cc1ccc(NC(=O)CCCc2ccccc2)nc1	6*	0.83	-16	i	i	i
Cc1c(NC(=O)CN2C(=O)NC(C)(c3ccccc3)C2=O)c(=O)n(-c2ccccc2)n1C (centres undefined)	i	-0.03	5.8*	i	i	i
CCN1C=C(Cc2cccs2)C2=C(C1)C(c1cccs1)C(C#N)=C(N)O2 (centres undefined)	i	-0.02	-24	-7.4*	i	-9*
c1ccc(C(c2ccccc2)N2CCN(C(c3ccccn3)c3nnnn3C3CCCC3)CC2)cc1 (centres undefined)	i	0.79	-13	-15*	i	i
COC(=O)[C@H](C(C)C)N(Cc1ccccc1)S(=O)(=O)CCNC1CCCC1	.	.	.	.	.	i
CCCC(=O)Nc1cccn(Cc2ccccc2Br)c1=O	i	-1	-11	i	i	i
O=C(O)/C=C/c1cn(Cc2ccccc2)nc1-c1ccc(Cl)cc1	i	1.2	-13	i	i	i
COc1cccc(-c2nn(-c3ccccc3)cc2/C=C(/NC(=O)c2ccccc2)C(=O)O)c1	i	2.6	-11	i	i	i
CCOc1cc(C2C(C(=O)OC)=C(C)N=C3SC(C)C(=O)N32)ccc1OC(C)=O (centres undefined)	i	-1.4	-3	i	i	i
COc1cc(N(C)C)ccc1C=c1c2ccccc2n2c1cc(-c1ccccc1)[n+]2C	.	.	.	.	.	i
CCCCNc1c(-c2cccc(-c3cc(C(C)=O)cs3)c2)nc2ccc(C)cn12	6*	1.6	-40	i	i	i
CCOc1cc(CNC2CCCC2)cc(Cl)c1OCc1ccccc1	i	-8.8*	-3	i	i	i
Cc1cccc(OCCNC(=O)c2ccc(Oc3ccc(C(F)(F)F)cc3[N+](=O)[O-])cc2)c1	6*	-0.06	-16	i	i	-9.5*
COc1ccc(CN(C(=O)CSc2nnc(-c3ccccc3C)o2)c2ccc(F)cc2)cc1	6*	0.39	-15	i	i	i
COc1ccc(NC(=O)C(=O)NNC(=O)COc2ccc(OC)cc2)cc1	i	0.74	7.8*	i	i	i
Cc1ccc(-n2c(C)cc(C(=O)Cn3nc(C(=O)O)c4ccccc4c3=O)c2C)cc1	i	-2.6	-6	i	i	i
O=C(CNC1CCCCCC1)c1cccs1	i	-1.2	-3	i	i	i
C[C@H](CO)N1C[C@H](C)[C@H](CN(C)S(=O)(=O)c2ccccc2)Oc2c(NS(C)(=O)=O)cccc2C1=O	.	.	.	.	.	i
CCOc1ccc(NC(=O)COc2ccc(OC)cc2)cc1	i	-1.3	-8	i	i	i
Cc1ccccc1NS(=O)(=O)c1cc(C(=O)Nc2ccccc2-c2ccccc2)ccc1Cl	i	-1.3	-5	-7.2*	i	i
Cn1cnnc1Sc1ccc(C(=O)NCCC(c2ccccc2)c2ccccc2)cc1[N+](=O)[O-]	10*	-0.93	-10	i	i	i
SMILES	KCNQ1 block	Kir21 inh	hERG rescue	KCNK9 inh	KCNQ1 pot	KCNK3 block
O=C(O)/C=C/c1cn(-c2ccccc2)nc1-c1ccc(-c2ccc([N+](=O)[O-])cc2)o1	i	0.03	11*	i	i	i
C=CCn1c(O)c(N=NC(=S)Nc2ccccc2C)c2cc(S(=O)(=O)N3CCOCC3)ccc21	i	-0.46	-2	i	9*	i
COCCN1C(=O)C(C(=O)OC)CC2=C1CC(C)(C)CC2=O (centres undefined)	.	.	.	.	.	i
Cc1cc(C)c(C)c(S(=O)(=O)Nc2cccc(S(=O)(=O)Nc3ccccc3C(=O)O)c2)c1C	.	.	.	.	.	i
O=S(=O)(c1ccc(S(=O)(=O)N(Cc2ccccc2)Cc2ccco2)cc1)N1CCCC1	i	-0.07	-6	i	i	i
COc1ccc(OC)c(NC(=S)N2CCC(C(O)(c3ccccc3)c3ccccc3)CC2)c1	i	0.11	-5	i	44*	i
CC1(C)CC(=O)C2=C(C1)OC1=C(C(=O)CC(C)(C)C1)C2c1ccc(O)cc1O	7*	-8.3	-42	-7*	i	i
C=CCNC(=S)N(CC)c1cccc2ccccc12	i	-5.3*	-4	i	i	i
COc1ccc(C(=O)NC(=S)N(Cc2ccccc2)Cc2ccccc2)cc1	i	0.17	33*	i	85*	i
COC(=O)C1=C(C(=O)OC)[C@@H]2N(Cc3ccccc3)c3ccccc3[C@@]23C[C@@H](C(=O)OC)N(C(=O)CC(C)C)C3=N1	i	-0.41	-4	-7.9*	i	i
COc1ccc(/C=C/C(=O)OCC(=O)NCCNC(=O)COC(=O)/C=C/c2ccc(OC)cc2)cc1	i	0.26	-6	i	i	i
COc1cccc(CNC(=O)c2cc3oc4ccccc4c3n2C)c1OC	i	1.1	-6	i	i	i
Cn1c(=NC(=O)CS(=O)(=O)c2ccccc2)sc2cc([N+](=O)[O-])ccc21	i	1.8	-14	i	i	i
C=C1C(=O)O[C@H]2C1CC[C@@](C)(O)C13C=CC(C)(C21)C1(C3)C(=O)O[C@@H]2C3C(C)=CCC3[C@](C)(O)C[C@H](OC(C)=O)C21 (some centres undefined)	i	0.87	5.9*	i	i	i
CC[n+]1c(/C=C/N(C)c2ccccc2)oc2ccccc21	8*	-5.2	-33	i	i	i
Cc1nnnn1/C(=C\c1ccccc1)C(=O)OCC(=O)Nc1cccc(S(=O)(=O)N(C)C)c1	.	.	.	.	.	i
Cc1ccc(Nc2cc(C)nn2-c2nc(C)cc(=O)[nH]2)cc1	i	0	20*	i	32*	i
COC(=O)c1cc(=O)n(Cc2ccco2)c(=Nc2ccc(F)c(Cl)c2)s1	7*	-0.15	-6	i	i	i
Cc1cc(NC(=O)CSc2nc(CCC3CCCC3)nc3ccccc23)no1	i	-0.03	-17	i	i	i
Cc1cccc2cc(CN(C(=S)NCC(C)C)C3CCCC3)c(=O)[nH]c12	i	-0.4	-5	i	i	i
CCOc1c(Cl)cc(CNCC(C)C)cc1OC	i	1.4	-2	i	i	i
